# From PubChem
# An excerpt weighted towards active compounds, which were near 5.9% of everything screened.
# IDH1 R132H inh = inhibitors of human IDH1 R132H; IDH1 R132H reductase, diaphorase/resazurin fluorescence, 60 min; inhibition, % at 10 µM; hit rate 0.18% among 70,000; AID 624101; O75874; in the data active = inhibition above about 34%; inconclusive = no clear call, values can overlap the other calls; inactive = below about 11%
# Pf Dd2 inh = P. falciparum Dd2 growth inhibition | activity change, % at 10 µM | hit rate 2.3% among 94,000 | AID 1159554 | SYBR Green, 72 h; hits give low values; in the data active = activity change below about -80%; inconclusive = no clear call, values can overlap the other calls
# Tcruzi prolif = T. cruzi proliferation inhibition. inhibition, % at 8.34 µM. hit rate 5.9% among 77,000. T. cruzi beta-gal in NIH3T3, GalScreen luminescence, 90 h;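 active = mean inhibition above about 93%, with at least 55% of replicates each passing it, limit read from the data, passing the limit was not always enough; inconclusive = only one of those two conditions holds; inactive = neither condition holds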
# GASC1 inh = inhibitors of human demethylase GASC-1 KDM4C; AID 720574; inhibition, % at 12.5 µM; hit rate 0.15% among 96,000; Q9H3R0; GST-KDM4C 2-372, H3K9me3 peptide, LANCE TR-FRET;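 active = mean replicate inhibition above about 25%, with at least 55% of replicates also reaching it, limit read from the data, passing the limit was not always enough; inconclusive = only one of those two conditions met; inactive = neither condition met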
# Target sequence (Q9H3R0 2-372 limits assumed): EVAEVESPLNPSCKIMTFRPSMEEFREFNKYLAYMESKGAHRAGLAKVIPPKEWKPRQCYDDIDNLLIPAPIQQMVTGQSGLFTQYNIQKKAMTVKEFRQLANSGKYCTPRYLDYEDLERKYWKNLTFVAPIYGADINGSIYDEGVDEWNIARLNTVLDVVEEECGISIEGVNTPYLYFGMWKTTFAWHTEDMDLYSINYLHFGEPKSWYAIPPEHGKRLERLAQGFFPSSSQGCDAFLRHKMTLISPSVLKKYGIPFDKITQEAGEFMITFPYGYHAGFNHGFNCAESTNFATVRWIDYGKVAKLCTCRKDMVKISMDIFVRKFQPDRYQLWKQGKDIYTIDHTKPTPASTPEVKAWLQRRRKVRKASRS
#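 Material: N-terminal GST-fused human GASC-1 (KDM4C) fragment, residues 2-372. Input: 10 nM enzyme. Incubation: enzyme reaction 30 min, then detection 60 min, both room temperature. Doses: one test concentration per compound. Read-out basis: inhibition from TR-FRET ratio decrease. Detection: LANCE TR-FRET, excitation 340 nm, emissions 618 and 671 nm.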
# Numbers stand for hits; - = inactive; ? = inconclusive; . = no result shown; ! = not confirmed by another sample.
SMILES,IDH1 R132H inh,Pf Dd2 inh,Tcruzi prolif,GASC1 inh
COc1ccc(NC(=O)Nc2ccc3c(c2)C(=O)N([C@H](C)CO)C[C@@H](C)[C@@H](CN(C)CC2CCCCC2)OCCCC[C@@H](C)O3)cc1,-,-81,-,-
CCCc1cn([C@H]2C[C@@H]3O[C@H](CO)CC[C@@H]3O[C@@H]2CCc2ccc(-c3cccc(OC)c3)cc2)nn1,.,-,.,.
COc1ccc2c3c([nH]c2c1)[C@@H](CO)N(C(=O)Nc1ccc(F)cc1)CC31CN(Cc2ccc(F)cc2)C1,.,-,.,-
COc1ccc(S(=O)(=O)N(C)C[C@@H]2OCCCC[C@@H](C)Oc3ccc(NS(=O)(=O)c4ccc(Cl)cc4)cc3C(=O)N([C@H](C)CO)C[C@H]2C)cc1,.,-,.,.
COc1ccc(-c2ccc(C3[C@H]4CNC[C@@H]3N4C(=O)Nc3ccc(C(F)(F)F)cc3)cc2)cc1 (some centres not stated),.,-84.1!,.,-
COc1ccccc1C(=O)Nc1ccc2c(c1)OC[C@H](C)NC[C@@H](C)[C@@H](OC)CN(C)C2=O,?,-,-,68.1
C[C@H](CO)N1C[C@H](C)[C@H](CN(C)C(=O)C2CC2)Oc2cc(C#Cc3ccccc3)ccc2S1(=O)=O,-,-92,-,-
C[C@H]1CN([C@@H](C)CO)C(=O)c2cc(-c3ccc(F)cc3)cnc2O[C@@H]1CN(C)CC1CCCCC1,-,-,-,-
COc1cccc(-c2ccc3c(c2)[C@H]2[C@H](CCN2C(=O)c2ccc4c(c2)OCO4)[C@H](CO)N3C)c1,.,-,-,-
Cc1ccc(S(=O)(=O)Nc2ccc3c(c2)CC(=O)N([C@@H](C)CO)C[C@@H](C)[C@@H](CN(C)Cc2ccc(C(=O)Nc4ccccc4N)cc2)O3)cc1,-,-87.7,-,-
CCCNC(=O)N(C)C[C@@H]1Oc2cc(C#Cc3ccccn3)ccc2S(=O)(=O)N([C@H](C)CO)C[C@H]1C,-,-,-,-
COc1ccc2c3c(n(C)c2c1)[C@@H](CO)N(Cc1cccnc1)CC31CCN(C(=O)NC(C)C)CC1,.,-,.,-
C[C@@H]1CN([C@@H](C)CO)C(=O)c2cc(NC(=O)Nc3ccc4c(c3)OCO4)ccc2O[C@@H](C)CCCCO[C@@H]1CN(C)Cc1ccc2c(c1)OCO2,-,?,.,-
COc1ccccc1C(=O)Nc1ccc2c(c1)C(=O)N(C)C[C@H](OC)[C@@H](C)CN(C(C)=O)[C@@H](C)CO2,-,-,-,-
COc1cccc(-c2ccc3c(c2)O[C@@H](CN(C)Cc2ccncc2)[C@@H](C)CN([C@H](C)CO)S3(=O)=O)c1,-,-,.,42
COCC(=O)N1[C@@H](C#N)[C@H](c2ccccc2-c2ccccc2)[C@@H]1CO,.,-86,.,-
CO[C@@H]1CN(C)C(=O)c2cc(NC(=O)CC(F)(F)F)ccc2OC[C@H](C)N(C(=O)C2CC2)C[C@H]1C,.,-,.,-
N#C[C@@H]1[C@H](c2ccccc2-c2cccc(F)c2)[C@H](CO)N1C(=O)C1CC1,.,-83,.,-
O=C(c1cccc(F)c1)N1CC(=O)N2[C@H](CO)[C@H](c3ccc(-c4cccnc4)cc3)[C@H]2C1,.,-86,.,-
O=C(Nc1ccccc1)N1CCCCN2[C@@H](CO)[C@H](c3ccc(C#Cc4cccnc4)cc3)[C@@H]2C1,.,-83,-,-
COc1ccc(CN(C)C[C@H]2OCCCC[C@H](C)Oc3ccc(NC(=O)NC4CCCCC4)cc3C(=O)N([C@H](C)CO)C[C@H]2C)cc1,-,-,-,-
C[C@@H]1CN([C@@H](C)CO)C(=O)c2cccc(NS(=O)(=O)c3ccc(Cl)cc3)c2O[C@@H]1CN(C)Cc1ccc(C(=O)Nc2ccccc2N)cc1,.,-92,-,-
C[C@@H]1CCCCO[C@@H](CN(C)C(=O)Nc2ccc(C(F)(F)F)cc2)[C@@H](C)CN([C@H](C)CO)C(=O)c2cc(NC(=O)Nc3cccc4ccccc34)ccc2O1,-,-,.,-
COCC(=O)N(C)C[C@@H]1Oc2cc(C#Cc3ccccc3)ccc2S(=O)(=O)N([C@H](C)CO)C[C@@H]1C,-,-82,-,-
CO[C@@H]1CN(C)C(=O)c2cc(NC(=O)c3ccc(-c4ccccc4)cc3)ccc2OC[C@H](C)NC[C@@H]1C,-,-,.,-
SMILES,IDH1 R132H inh,Pf Dd2 inh,Tcruzi prolif,GASC1 inh
C[C@@H]1CCCCO[C@H](CN(C)C(=O)Nc2ccc(F)cc2)[C@H](C)CN([C@H](C)CO)C(=O)c2cc(NS(=O)(=O)c3cccs3)ccc2O1,.,-86.4,-,-
Fc1cccc(-c2ccc(C3[C@@H]4CN(Cc5cccnc5)C[C@H]3N4)cc2)c1 (some centres not stated),.,-90.3!,.,-
C[C@@H]1CCCCO[C@H](CN(C)CC2CC2)[C@@H](C)CN([C@H](C)CO)C(=O)c2cc(NC(=O)Nc3ccc4c(c3)OCO4)ccc2O1,-,-,-,-
O=C(O)C[C@@H]1C[C@@H]2c3cc(NC(=O)CC4CC4)ccc3O[C@@H]2[C@H](CO)O1,-,-,-,-
CCC(=O)N1CCC2(CC1)CN(S(=O)(=O)c1ccccc1)[C@@H](CO)c1[nH]c3cc(OC)ccc3c12,.,-91.6,.,-
O=C(Nc1ccccc1)N1CCCCN2[C@H](C1)[C@@H](c1ccc(-c3ccccc3)cc1)[C@@H]2CO,.,-,-,-
COc1ccc(NC(=O)Nc2ccc3c(c2)C(=O)N([C@H](C)CO)C[C@@H](C)[C@H](CN(C)Cc2ccc(C(F)(F)F)cc2)OCCCC[C@H](C)O3)cc1,-,-87,-,-
COCCNC(=O)C[C@@H]1C[C@H]2c3cc(N(C)C)ccc3O[C@H]2[C@H](CO)O1,-,-,.,39
C[C@@H]1CN([C@@H](C)CO)S(=O)(=O)c2ccc(-c3cccc(C#N)c3)cc2O[C@H]1CN(C)Cc1cccc(F)c1,-,-84,-,.
CN(C)C(=O)c1ccc(-c2ccc(C3[C@@H]4CN(Cc5cccnc5)C[C@H]3N4)cc2)cc1 (some centres not stated),.,-,.,-
COc1ccc2c3c(n(C)c2c1)[C@@H](CO)N(Cc1ccccc1F)CC31CCN(CC2CC2)CC1,.,-88.0,.,-
O=C(c1ccc2c(c1)OCO2)N1CC(=O)N2[C@H](CO)[C@H](c3ccc(C#Cc4ccccc4)cc3)[C@H]2C1,.,-82,.,-
COc1ccc(CN(C)C[C@@H]2Oc3c(NC(=O)CCCCCC(=O)Nc4ccccc4N)cccc3C(=O)N([C@@H](C)CO)C[C@H]2C)cc1,.,-90,.,-
COc1ccc(C#Cc2ccc3c(c2)[C@H]2[C@H](CCN2C(=O)C2CCCC2)[C@@H](CO)N3)cc1,.,-95.0,.,-
O=C(c1ccccn1)N1CC2(C1)[C@H](c1ccccc1)[C@H](CO)N2C(=O)CC1CC1,.,-,.,-
CC(C)NC(=O)N1Cc2cc(C(=O)NCC(F)(F)F)nc(-c3cccc(-c4cc5ccccc5o4)c3)c2[C@H]1CCO,.,-86,.,-
C[C@H](NC(=O)C[C@@H]1C[C@H]2c3cc(NC(=O)CN(C)C)ccc3O[C@H]2[C@@H](CO)O1)c1ccccc1,-,-,-,-
COc1ccc(NC(=O)Nc2ccc3c(c2)C(=O)N([C@H](C)CO)C[C@H](C)[C@H](CN(C)Cc2ccccc2)OCCCC[C@H](C)O3)cc1,.,-,-,-
O=C(CCN1CCCCC1)NCC[C@H]1CC[C@H](NC(=O)Cc2cccnc2)[C@H](CO)O1,80,-,-,75
